Results taken from publication PMC7982424 (Acta Pharmaceutica Sinica. B, 2020).
“Also recorded” adds a separate entry of the source. Where a SMILES comes first, the peptide text is derived from it. The star is where a group is joined. Bz = O=C(c1ccccc1)*; NHPh = c1ccc(N*)cc1

Assays:
Cytotoxicity assay = type: cell-based; settings: human, TZM-GFP cells
Procedure, shortened: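 TZM-GFP cells were plated at 1 × 10^4 cells per well and exposed continuously to increasing concentrations of test compound for 72 h. Viable cells were counted by XTT. CC50 came from a log(inhibitor) vs normalized response, variable-slope fit for each independent assay, then averaged. Runs were in duplicate across at least two independent experiments; mean ± SD.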

HIV-1NL4-3 = assay: Anti-HIV-1 assay in TZM-GFP cells; type: cell-based; settings: for inhibition at 2 µM: Human immunodeficiency virus 1, read-out: Inhibition at 2 μmol/L; for inhibition at 20 µM: Human immunodeficiency virus 1, read-out: Inhibition at 20 μmol/L; for Inhibition at 2 μmol/L: 2 μmol/L compound
Procedure, shortened: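 TZM-GFP cells seeded at 1 × 10^4 per well; after 24 h, medium replaced with test compound at 20 μmol/L, with actives retested at 2 μmol/L. HIV-1NL4-3 (HEK 293FT-transfection stock, MT2-propagated, PEG-concentrated) added at MOI 1 24 h later. After 48 h, GFP-positive cells counted by imaging; inhibition relative to DMSO controls. Duplicates, at least two independent experiments.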

[1] = Microsomal stability assay, mouse liver microsomes; type: in vitro ADME; settings: for half-life at 1 μmol/L: mouse, pH 7.4
[2] = Microsomal stability assay, human liver microsomes; type: in vitro ADME; settings: for half-life at 1 μmol/L: human, pH 7.4

Row | SMILES | CC50 at 72 h (Cytotoxicity assay) [µM] | inhibition at 2 µM (HIV-1NL4-3) [%] | inhibition at 20 µM (HIV-1NL4-3) [%] | other results
1 | CN(C(=O)[C@H](Cc1ccccc1)NC(=O)CC1NC(=O)NC1=O)c1ccccc1 (stereo partly drawn) [Compound 2, (2S)-2-(2-(2,5-Dioxoimidazolidin-4-yl)acetamido)-N-methyl-N,3-diphenylpropanamide] | > 50 | – | – | antiviral activity against HIV-1 (in words) (HIV-1NL4-3; HIV-1 in TZM-GFP cells): completely inactive
2 | Cc1ccc(N(C)C(=O)[C@H](Cc2ccccc2)NC(=O)CC2NC(=O)NC2=O)cc1 (stereo partly drawn) [Compound 3, (2S)-2-(2-(2,5-Dioxoimidazolidin-4-yl)acetamido)-N-methyl-3-phenyl-N-(p-tolyl)propanamide] | > 50 | 2 | 62 | –
3 | CN(C(=O)[C@H](Cc1ccccc1)NC(=O)CC1NC(=O)NC1=O)c1ccc(Cl)cc1 (stereo partly drawn) [Compound 4, (2S)-N-(4-Chlorophenyl)-2-(2-(2,5-dioxoimidazolidin-4-yl)acetamido)-N-methyl-3-phenylpropanamide] | > 50 | 17 | 96 | Inhibition at 2 μmol/L (HIV-1NL4-3; HIV-1 in TZM-GFP cells): inhibited HIV-1 weakly; Inhibition at 20 μmol/L (HIV-1NL4-3; 20 μmol/L compound, HIV-1 in TZM-GFP cells): almost completely
4 | CN(C(=O)[C@H](Cc1ccccc1)NC(=O)CC1NC(=O)NC1=O)c1cccc(Cl)c1 (stereo partly drawn) [Compound 5, (2S)-N-(3-Chlorophenyl)-2-(2-(2,5-dioxoimidazolidin-4-yl)acetamido)-N-methyl-3-phenylpropanamide] | > 50 | – | – | –
5 | CN(C(=O)[C@H](Cc1ccccc1)NC(=O)CC1NC(=O)NC1=O)c1ccc(F)cc1 (stereo partly drawn) [Compound 6, (2S)-2-(2-(2,5-Dioxoimidazolidin-4-yl)acetamido)-N-(4-fluorophenyl)-N-methyl-3-phenylpropanamide] | > 50 | – | – | –
6 | CN(C(=O)[C@H](Cc1ccccc1)NC(=O)CC1NC(=O)NC1=O)c1cccc(F)c1 (stereo partly drawn) [Compound 7, (2S)-2-(2-(2,5-Dioxoimidazolidin-4-yl)acetamido)-N-(3-fluorophenyl)-N-methyl-3-phenylpropanamide] | > 50 | – | – | –
7 | Cc1cn(CC(=O)N[C@@H](Cc2ccccc2)C(=O)N(C)c2ccccc2)c(=O)[nH]c1=O [Compound 8, (S)-N-Methyl-2-(2-(5-methyl-2,4-dioxo-3,4-dihydropyrimidin-1(2H)-yl)acetamido)-N,3-diphenylpropanamide] | > 50 | 35 | 95 | Inhibition at 2 μmol/L (HIV-1NL4-3; HIV-1 in TZM-GFP cells): exhibited inhibition
8 | Cc1ccc(N(C)C(=O)[C@H](Cc2ccccc2)NC(=O)Cn2cc(C)c(=O)[nH]c2=O)cc1 [Compound 9, (S)-N-Methyl-2-(2-(5-methyl-2,4-dioxo-3,4-dihydropyrimidin-1(2H)-yl)acetamido)-3-phenyl-N-(p-tolyl)propanamide] | > 50 | 7 | 85 | –
9 | Cc1cn(CC(=O)N[C@@H](Cc2ccccc2)C(=O)N(C)c2ccc(Cl)cc2)c(=O)[nH]c1=O [Compound 10, (S)-N-(4-Chlorophenyl)-N-methyl-2-(2-(5-methyl-2,4-dioxo-3,4-dihydropyrimidin-1(2H)-yl)acetamido)-3-phenylpropanamide] | > 50 | – | – | half-life at 1 μmol/L [1]: 4.6 min; Inhibition at 2 μmol/L (HIV-1NL4-3; HIV-1 in TZM-GFP cells): exhibited inhibition; half-life at 1 μmol/L [2]: 12 min
10 | Cc1cn(CC(=O)N[C@@H](Cc2ccccc2)C(=O)N(C)c2cccc(Cl)c2)c(=O)[nH]c1=O [Compound 11, (S)-N-(3-Chlorophenyl)-N-methyl-2-(2-(5-methyl-2,4-dioxo-3,4-dihydropyrimidin-1(2H)-yl)acetamido)-3-phenylpropanamide] | > 50 | 37 | 95 | Inhibition at 2 μmol/L (HIV-1NL4-3; HIV-1 in TZM-GFP cells): exhibited inhibition
11 | Cc1cn(CC(=O)N[C@@H](Cc2ccccc2)C(=O)N(C)c2ccc(F)cc2)c(=O)[nH]c1=O [Compound 12, (S)-N-(4-Fluorophenyl)-N-methyl-2-(2-(5-methyl-2,4-dioxo-3,4-dihydropyrimidin-1(2H)-yl)acetamido)-3-phenylpropanamide] | > 50 | 6 | 94 | –
12 | Cc1cn(CC(=O)N[C@@H](Cc2ccccc2)C(=O)N(C)c2cccc(F)c2)c(=O)[nH]c1=O [Compound 13, (S)-N-(3-Fluorophenyl)-N-methyl-2-(2-(5-methyl-2,4-dioxo-3,4-dihydropyrimidin-1(2H)-yl)acetamido)-3-phenylpropanamide] | > 50 | 0 | 74 | –
13 | Cc1cn(CC(=O)N[C@@H](Cc2ccccc2)C(=O)N(C)c2cccc(Br)c2)c(=O)[nH]c1=O [Compound 14, (S)-N-(3-Bromophenyl)-N-methyl-2-(2-(5-methyl-2,4-dioxo-3,4-dihydropyrimidin-1(2H)-yl)acetamido)-3-phenylpropanamide] | > 50 | 22 | 100 | Inhibition at 2 μmol/L (HIV-1NL4-3; HIV-1 in TZM-GFP cells): exhibited inhibition
14 | Cc1cn(CC(=O)N[C@@H](Cc2ccccc2)C(=O)N(C)c2cccc(C(F)(F)F)c2)c(=O)[nH]c1=O [Compound 15, (S)-N-Methyl-2-(2-(5-methyl-2,4-dioxo-3,4-dihydropyrimidin-1(2H)-yl)acetamido)-3-phenyl-N-(3-(trifluoromethyl)phenyl)propanamide] | > 50 | 28 | 95 | Inhibition at 2 μmol/L (HIV-1NL4-3; HIV-1 in TZM-GFP cells): exhibited inhibition
15 | Cc1cn(CC(=O)N[C@@H](C(=O)N(C)c2ccccc2)c2ccccc2)c(=O)[nH]c1=O [Compound 16, (R)-N-Methyl-2-(2-(5-methyl-2,4-dioxo-3,4-dihydropyrimidin-1(2H)-yl)acetamido)-N,2-diphenylacetamide] | > 50 | – | – | antiviral activity against HIV-1 (in words) (HIV-1NL4-3; HIV-1 in TZM-GFP cells): did not inhibit HIV-1
16 | CN(C(=O)[C@H](Cc1ccccc1)NC(=O)c1c[nH]c(=O)[nH]c1=O)c1ccccc1 [Compound 17, (S)-N-(1-(Methyl(phenyl)amino)-1-oxo-3-phenylpropan-2-yl)-2,4-dioxo-1,2,3,4-tetrahydropyrimidine-5-carboxamide] | > 50 | – | – | antiviral activity against HIV-1 (in words) (HIV-1NL4-3; HIV-1 in TZM-GFP cells): lack of antiviral activity; also recorded: completely inactive
17 | CN(C(=O)[C@H](Cc1ccccc1)NC(=O)CNC(=O)c1ccccc1)c1ccccc1 [Compound 18, (S)-N-(2-((1-(Methyl(phenyl)amino)-1-oxo-3-phenylpropan-2-yl)amino)-2-oxoethyl)benzamide] | > 50 | 15 | 96 | half-life at 1 μmol/L [1]: 3.6 min; half-life at 1 μmol/L [2]: 15 min
18 | Cc1ccc(N(C)C(=O)[C@H](Cc2ccccc2)NC(=O)CNC(=O)c2ccccc2)cc1 [Compound 19, (S)-N-(2-((1-(Methyl(p-tolyl)amino)-1-oxo-3-phenylpropan-2-yl)amino)-2-oxoethyl)benzamide] | > 50 | – | – | half-life at 1 μmol/L [1]: 5 min; half-life at 1 μmol/L [2]: 22 min
19 | CN(C(=O)[C@H](Cc1ccccc1)NC(=O)CNC(=O)c1ccccc1)c1ccc(Cl)cc1 [Compound 20, (S)-N-(2-((1-((4-Chlorophenyl)(methyl)amino)-1-oxo-3-phenylpropan-2-yl)amino)-2-oxoethyl)benzamide] | > 50 | – | – | half-life at 1 μmol/L [1]: 13 min; fold increase of half-life over PF74 in MLMs ([1]; relative to PF74): 22 fold; half-life at 1 μmol/L [2]: 36 min; fold increase of half-life over PF74 in HLMs ([2]; relative to PF74): 51 fold
20 | CN(C(=O)[C@H](Cc1ccccc1)NC(=O)CNC(=O)c1ccccc1)c1cccc(Cl)c1 [Compound 21, (S)-N-(2-((1-((3-Chlorophenyl)(methyl)amino)-1-oxo-3-phenylpropan-2-yl)amino)-2-oxoethyl)benzamide] | > 50 | 40 | 95 | –
21 | CN(C(=O)[C@H](Cc1ccccc1)NC(=O)CNC(=O)c1ccccc1)c1ccc(F)cc1 [Compound 22, (S)-N-(2-((1-((4-Fluorophenyl)(methyl)amino)-1-oxo-3-phenylpropan-2-yl)amino)-2-oxoethyl)benzamide] | > 50 | 12 | 97 | –
22 | CN(C(=O)[C@H](Cc1ccccc1)NC(=O)CNC(=O)c1ccccc1)c1cccc(Br)c1 [Compound 24, (S)-N-(2-((1-((3-Bromophenyl)(methyl)amino)-1-oxo-3-phenylpropan-2-yl)amino)-2-oxoethyl)benzamide] | > 50 | 38 | 97 | –
23 | CN(C(=O)[C@H](Cc1ccccc1)NC(=O)CNC(=O)c1ccccc1)c1cccc(C(F)(F)F)c1 [Compound 25, (S)-N-(2-((1-(Methyl(3-(trifluoromethyl)phenyl)amino)-1-oxo-3-phenylpropan-2-yl)amino)-2-oxoethyl)benzamide] | > 50 | 19 | 89 | –
24 | CCN(C(=O)[C@H](Cc1ccccc1)NC(=O)CNC(=O)c1ccccc1)c1ccccc1 [Compound 26, (S)-N-(2-((1-(Ethyl(phenyl)amino)-1-oxo-3-phenylpropan-2-yl)amino)-2-oxoethyl)benzamide] | > 50 | – | – | half-life at 1 μmol/L [1]: 2.4 min; half-life at 1 μmol/L [2]: 14 min
25 | O=C(CNC(=O)c1ccccc1)N[C@@H](Cc1ccccc1)C(=O)N1CCC[C@H]1C(=O)Nc1ccccc1 [Compound 27, (S)-1-(Benzoylglycyl-L-phenylalanyl)-N-phenylpyrrolidine-2-carboxamide] (Bz-Gly-Phe-Pro-NHPh) | > 50 | – | – | –
